Reference: ChEMBL document CHEMBL4373633, “New methods to assess 6-thiopurine toxicity and expanding its therapeutic application to pancreatic cancer via small molecule potentiators” (Medchemcomm, 2019)
pIC50, pKi: −log10 of the molar value. Calls of active or inactive are those of the source. No cut-off for these calls is given here.

Assays:
[1] = tested on: A549; assay: Synergistic antiproliferative activity against human A549 cells at 2.5 to 5 uM after 72 hrs in presence of 6TP by alamar blue assay; assay type: functional, cell-based
[2] = tested on: MIA PaCa-2; assay: Synergistic antiproliferative activity against human MIAPaCa2 cells assessed as cell death at 5 uM after 72 hrs in presence of 100 uM 6TP by alamar blue assay (reference value: 30.7%); assay type: functional
[3] = tested on: MIA PaCa-2; assay: Synergistic antiproliferative activity against human MIAPaCa2 cells assessed as cell death at 5 uM after 72 hrs in presence of 50 uM 6TP by alamar blue assay (reference value: 13.8%); assay type: functional
[4] = tested on: MIA PaCa-2; assay: Synergistic antiproliferative activity against human MIAPaCa2 cells assessed as cell death at 5 uM after 72 hrs in presence of 25 uM 6TP by alamar blue assay (reference value: 6.4%); assay type: functional
[5] = tested on: MIA PaCa-2; assay: Synergistic antiproliferative activity against human MIAPaCa2 cells assessed as cell death at 2.5 uM after 72 hrs in presence of 10 uM 6TP by alamar blue assay (reference value: 6.9%); assay type: functional
[6] = tested on: U-937; assay: Synergistic antiproliferative activity against human U937 cells at 2.5 to 5 uM after 72 hrs in presence of 6TP by alamar blue assay based Chou-Talalay method; assay type: functional, cell-based
[7] = tested on: MIA PaCa-2; assay: Synergistic antiproliferative activity against human MIAPaCa2 cells assessed as cell death at 2.5 uM after 72 hrs in presence of 100 uM 6TP by alamar blue assay (reference value: 30.7%); assay type: functional
[8] = tested on: MIA PaCa-2; assay: Synergistic antiproliferative activity against human MIAPaCa2 cells assessed as cell death at 2.5 uM after 72 hrs in presence of 50 uM 6TP by alamar blue assay (reference value: 13.8%); assay type: functional
[9] = tested on: REH; assay: Synergistic antiproliferative activity against human REH cells at 2.5 to 5 uM uM after 72 hrs in presence 6TP by alamar blue assay based alamar blue assay; assay type: functional, cell-based
[10] = tested on: HeLa; assay: Synergistic antiproliferative activity against human HeLa cells at 2.5 to 5 uM after 72 hrs in presence of 6TP by alamar blue assay; assay type: functional, cell-based
[11] = tested on: MIA PaCa-2; assay: Synergistic antiproliferative activity against human MIAPaCa2 cells assessed as cell death at 5 uM after 72 hrs in presence of 10 uM 6TP by alamar blue assay (reference value: 6.9%); assay type: functional
[12] = tested on: MIA PaCa-2; assay: Synergistic antiproliferative activity against human MIAPaCa2 cells assessed as cell death at 2.5 uM after 72 hrs in presence of 25 uM 6TP by alamar blue assay (reference value: 6.4%); assay type: functional
[13] = tested on: REH; assay: Synergistic antiproliferative activity against human REH cells assessed as cell death at 2.5 uM after 72 hrs in presence of 25 uM 6TP by alamar blue assay (reference value: 12.2%); assay type: functional
[14] = tested on: REH; assay: Synergistic antiproliferative activity against human REH cells assessed as cell death at 2.5 uM after 72 hrs in presence of 10 uM 6TP by alamar blue assay (reference value: 10.8%); assay type: functional
[15] = tested on: A549; assay: Antiproliferative activity against human A549 cells assessed as reduction in cell viability after 72 hrs by alamar blue assay; assay type: functional, cell-based; conditions: A549, 72 h
Procedure, shortened: (§1)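 Cell lines from ATCC, grown in medium with FBS and antibiotics at 37 °C, 5% CO2, 95% humidity. Compound DMSO stocks diluted in medium over 31.6 nM–200 μM, tested in triplicate. Plated at 2000 cells/well (adherent) or 3500 (suspension). After 69 h of continuous exposure, Alamar Blue was added for 3 h more. Fluorescence read at ex 560/em 590 nm. IC50 from ≥3 independent experiments.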

[16] = tested on: REH; assay: Synergistic antiproliferative activity against human REH cells assessed as cell death at 5 uM after 72 hrs in presence of 50 uM 6TP by alamar blue assay (reference value: 21.9%); assay type: functional
[17] = tested on: REH; assay: Synergistic antiproliferative activity against human REH cells assessed as cell death at 5 uM after 72 hrs in presence of 10 uM 6TP by alamar blue assay (reference value: 10.8%); assay type: functional
[18] = tested on: REH; assay: Synergistic antiproliferative activity against human REH cells assessed as cell death at 5 uM after 72 hrs in presence of 100 uM 6TP by alamar blue assay (reference value: 49.5%); assay type: functional
[19] = tested on: REH; assay: Synergistic antiproliferative activity against human REH cells assessed as cell death at 2.5 uM after 72 hrs in presence of 100 uM 6TP by alamar blue assay (reference value: 49.5%); assay type: functional
[20] = tested on: REH; assay: Synergistic antiproliferative activity against human REH cells assessed as cell death at 5 uM after 72 hrs in presence of 25 uM 6TP by alamar blue assay (reference value: 12.2%); assay type: functional
[21] = tested on: REH; assay: Synergistic antiproliferative activity against human REH cells assessed as cell death at 2.5 uM after 72 hrs in presence of 50 uM 6TP by alamar blue assay (reference value: 21.9%); assay type: functional
[22] = Inhibition of Streptococcus pyogenes UDPGDH expressed in Escherichia coli/rat liver microsome UGT-1A assessed as reduction in BDG production at 10 uM by HPLC analysis; assay type: ADME; conditions: microsomes
Procedure, shortened: (§2)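 Coupled in vitro model in phosphate buffer with alamethicin. Microsomal UGT-1A 4.4 units/mL, 2 mM bilirubin, 10 mM NAD+, 5 mM UDPG, UDPGDH:UGT-1A ratio 1:2200. Reaction started by adding UDPGDH. UDPGA-rescue arm included 15 μM UDPGA. Bilirubin mono- and diglucuronide formation measured by HPLC.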

[23] = Inhibition of Streptococcus pyogenes UDPGDH expressed in Escherichia coli/rat liver microsome UGT-1A assessed as reduction in BMG production at 10 uM by HPLC analysis; assay type: ADME; conditions: microsomes; procedure, shortened: as §2
[24] = biological target: T1, UDP-glucose 6-dehydrogenase (Streptococcus pyogenes, UniProt P0C0F4); assay: Inhibition of Streptococcus pyogenes UDPGDH expressed in Escherichia coli assessed as inhibitior constant after 20 to 120 secs by UV-VIS spectroscopic analysis
[25] = Inhibition of UDPGDH/UGT-1A in hepatocytes (unknown origin) assessed as reduction in BDG production at 25 uM by HPLC analysis; assay type: ADME, cell-based; conditions: human
[26] = biological target: T1, UDP-glucose 6-dehydrogenase; assay: Inhibition of Streptococcus pyogenes UDPGDH expressed in Escherichia coli assessed as inhibitior constant by mesuring UDPGA production after 20 to 120 secs by HPLC analysis
Procedure, shortened: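 UDPGA formed by UDPGDH was quantified by reverse-phase C18 HPLC at 262 nm against a UDPGA standard curve. Aqueous phase 8 mM imidazole/2.5 mM TBAHS, pH 6.5; organic phase methanol; 0.5 mL/min gradient over a 23 min run. UDPG was varied at several inhibitor levels. Slopes of the lines were plotted against inhibitor concentration, and Ki was taken as the […] x-intercept.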

[27] = Inhibition of Streptococcus pyogenes UDPGDH expressed in Escherichia coli/rat liver microsome UGT-1A assessed as reduction in BDG production at 5 uM by HPLC analysis; assay type: ADME; conditions: microsomes; procedure, shortened: as §2
[28] = Inhibition of Streptococcus pyogenes UDPGDH expressed in Escherichia coli/rat liver microsome UGT-1A assessed as reduction in BMG production at 5 uM in presence of UDPGA by HPLC analysis; assay type: ADME; conditions: microsomes; procedure, shortened: as §2
[29] = Inhibition of Streptococcus pyogenes UDPGDH expressed in Escherichia coli/rat liver microsome UGT-1A assessed as reduction in BDG production at 5 uM in presence of UDPGA by HPLC analysis; assay type: ADME; conditions: microsomes; procedure, shortened: as §2
[30] = Inhibition of UDPGDH/UGT-1A in hepatocytes (unknown origin) assessed as reduction in BMG production at 5 uM in presence of UDPGA by HPLC analysis; assay type: ADME, cell-based; conditions: human
[31] = Inhibition of UDPGDH/UGT-1A in hepatocytes (unknown origin) assessed as reduction in BDG production at 5 uM by HPLC analysis; assay type: ADME, cell-based; conditions: human
[32] = Inhibition of Streptococcus pyogenes UDPGDH expressed in Escherichia coli/rat liver microsome UGT-1A assessed as reduction in BMG production at 5 uM by HPLC analysis; assay type: ADME; conditions: microsomes; procedure, shortened: as §2
[33] = tested on: HeLa; assay: Antiproliferative activity against human HeLa cells assessed as reduction in cell viability after 72 hrs by alamar blue assay; assay type: functional, cell-based; procedure, shortened: as §1
[34] = tested on: MIA PaCa-2; assay: Antiproliferative activity against human MIAPaCa2 cells assessed as reduction in cell viability after 72 hrs by alamar blue assay; assay type: functional, cell-based; conditions: MIA PaCa-2, 72 h; procedure, shortened: as §1
[35] = tested on: U-937; assay: Antiproliferative activity against human U937 cells assessed as reduction in cell viability after 72 hrs by alamar blue assay; assay type: functional, cell-based; conditions: U-937, 72 h; procedure, shortened: as §1

T1 sequence (P0C0F4 whole entry): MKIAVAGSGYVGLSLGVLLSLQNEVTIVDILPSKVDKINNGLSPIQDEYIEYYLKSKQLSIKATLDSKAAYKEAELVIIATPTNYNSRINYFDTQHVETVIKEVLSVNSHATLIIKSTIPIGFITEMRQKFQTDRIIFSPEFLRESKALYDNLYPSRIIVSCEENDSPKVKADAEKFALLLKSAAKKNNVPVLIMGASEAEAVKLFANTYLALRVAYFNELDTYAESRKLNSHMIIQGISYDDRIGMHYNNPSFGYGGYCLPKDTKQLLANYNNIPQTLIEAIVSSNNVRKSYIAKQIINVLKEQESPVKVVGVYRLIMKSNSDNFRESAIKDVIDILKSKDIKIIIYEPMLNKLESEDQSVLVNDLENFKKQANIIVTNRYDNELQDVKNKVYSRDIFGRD

| SMILES | pKi [24] | pKi [26] | Activity [1] | Activity [2] | Activity [3] | Activity [4] | Activity [5] | Activity [6] | Activity [7] | Activity [8] | Activity [9] | Activity [10] | Activity [11] | Activity [12] | pIC50 [15] | other results |
| --- | --- | --- | --- | --- | --- | --- | --- | --- | --- | --- | --- | --- | --- | --- | --- | --- |
| COCOc1cc(O)c(C(=O)/C=C/c2ccccc2)c(OCOC)c1 | – | – | inactive | 19.9% | 13% | 8.2% | 7% | inactive | 15.2% | 9.7% | inactive | inactive | 8.1% | 7.2% | – | – |
| COCOc1cc(OC)c(C(=O)/C=C/c2ccccc2)c(OCOC)c1 | – | – | inactive | 61.2% | 40.8% | 30% | 16.5% | inactive | 49.1% | 25.1% | – | inactive | 25.4% | 18.6% | 5.14 | Activity [13]: 13.5%; Activity [14]: 11.1%; Activity [16]: 26.1%; Activity [17]: 12.7%; Activity [18]: 51%; Activity [19]: 51%; Activity [20]: 19.1%; Activity [21]: 22.1% |
| CNC(=O)c1cc(Oc2ccc(NC(=O)Nc3ccc(Cl)c(C(F)(F)F)c3)c(F)c2)ccn1 [REGORAFENIB] | – | – | – | – | – | – | – | – | – | – | – | – | – | – | – | inhibition (INH) [22]: Active; inhibition (INH) [23]: Active |
| COCOc1cc(OCOC)c(C(=O)/C=C/c2ccccc2)c(OCOC)c1 | – | – | inactive | 19.3% | 17% | 17.3% | 14.2% | inactive | 17.6% | 16.9% | inactive | inactive | 18.4% | 15% | < 4.70 | pIC50 [33]: 4.91; pIC50 [34]: < 4.70; pIC50 [35]: 5.13 |

The next lines start with results.

| pKi [24] | pKi [26] | SMILES | Activity [1] | Activity [2] | Activity [3] | Activity [4] | Activity [5] | Activity [6] | Activity [7] | Activity [8] | Activity [9] | Activity [10] | Activity [11] | Activity [12] | pIC50 [15] | other results |
| --- | --- | --- | --- | --- | --- | --- | --- | --- | --- | --- | --- | --- | --- | --- | --- | --- |
| 3.54 | 3.95 | Sc1ncnc2nc[nH]c12 [MERCAPTOPURINE ANHYDROUS] | – | – | – | – | – | – | – | – | – | – | – | – | – | inhibition (INH) [25]: Active |
| 5.15 | 5.30 | O=c1[nH]c(=S)c2[nH]c(=O)[nH]c2[nH]1 | – | – | – | – | – | – | – | – | – | – | – | – | – | inhibition (INH) [27]: Active; inhibition (INH) [28]: Not Active; inhibition (INH) [29]: Not Active; inhibition (INH) [30]: Not Active; inhibition (INH) [31]: Active; inhibition (INH) [32]: Active |
